The target in assay [1] is T1, Hypoxia inducible factors; HIF-1-alpha, HIF-2-alpha (Homo sapiens, UniProt Q16665+Q99814). As to the kind of experiment: Inhibition of HIF1 activity in human T47D cells by cell based reporter assay. The method, boiled down:
(§1)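 T47D cells grown in DMEM/F12 with glutamine, 10% FCS and penicillin/streptomycin at 37 °C under 5% CO2, then transiently transfected with the pHRE-TK-Luc reporter. Compounds from DMSO stocks were tested at half-log concentrations for 16 h, with luciferase read-out. IC50 was taken from curve fits of triplicate experiments.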
For orientation: Reporter assays use an easily measured gene product as a stand-in for the process of interest.

In assay [2] the target is T1, Hypoxia inducible factors; HIF-1-alpha, HIF-2-alpha. As to the kind of experiment: Inhibition of 1, 10-phenanthroline-induced HIF1 activity in human T47D cells by cell based reporter assay. A digest of the protocol: as §1
Assay [3] relates to T47D. As to the kind of experiment: Inhibition of human T47D cells assessed as cell viability under hypoxic condition after 48 hrs. The assay is classed as functional, cell-based. A digest of the protocol:
(§2)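 Neutral Red proliferation/viability assay on T47D or MDA-MB-231 cells kept in DMEM/F12 with 10% FCS at 37 °C under 5% CO2, with 48 h compound exposure. Read-out was OD540, and % inhibition = 1 − OD540(treated)/OD540(control). IC50 was derived from the concentration–response data.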

Assay [4] deals with T47D. As to the kind of experiment: Cell viability of human T47D cells under hypoxic condition after 16 hrs. It is filed as functional, cell-based.
For assay [5], the system named is T47D. As to the kind of experiment: Inhibition of human T47D cells assessed as cell viability under normoxic condition after 48 hrs. It is filed as functional, cell-based. A digest of the protocol:
as §2

For assay [6], the system named is MDA-MB-231. As to the kind of experiment: Inhibition of human MDA-MB-231 cells assessed as cell viability under hypoxic condition after 48 hrs. It is filed as functional, cell-based. The settings on record: MDA-MB-231, 48 h. The method, boiled down: as §2
For assay [7], the system named is MDA-MB-231. As to the kind of experiment: Inhibition of human MDA-MB-231 cells assessed as cell viability under normoxic condition after 48 hrs. It is filed as functional, cell-based. The following applies: MDA-MB-231, 48 h. A digest of the protocol: as §2

SMILES strings stand for the structures.

Turning to `COc1ccc2c(O)c(O)ccc2c1-c1c(OC)ccc2c(O)c(O)ccc12`, the 50% inhibitory concentration (IC50) in assay [1] is 4.3 µM; in assay [2] it was 5.1 µM; in assay [3] it was 8.3 µM; in assay [4], 19 µM; in assay [5], 8.7 µM; in assay [6] it was 7 µM. The concentration for half-maximal inhibition (IC50) in assay [7] is 6 µM.

As a reminder, the IC50 is the concentration at which inhibition is half-maximal.

Source of the values: ChEMBL document CHEMBL1141332, “Cytotoxic metabolites from an Indonesian sponge Lendenfeldia sp” (J Nat Prod, 2007).
